For 34 compounds, IC50 and MIC results are on record in ChEMBL document CHEMBL1144559, “4-Pyridone derivatives as new inhibitors of bacterial enoyl-ACP reductase FabI” (Bioorg Med Chem, 2007).

In brackets after ≈: the same amount, converted by molar mass. Bounds are passed on as bounds.

Experiment [1] in a line: Inhibition of Escherichia coli DH5-alpha His tagged Fab1. On the set-up: species or system DH5alpha. In short, it runs like this: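 His-tagged E. coli FabI was expressed in E. coli TOP10 (0.2% arabinose induction), purified on Ni–NTA and eluted with 250 mM imidazole. NADH consumption was read at 340 nm for 10 min at room temperature. IC50 is the concentration giving 50% reduction of absorption.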

The subject of experiment [2] is Staphylococcus aureus. The experiment can be described thus: Antimicrobial activity against Staphylococcus aureus ATCC 29213. It is filed as functional. An outline of the steps: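 Agar dilution on Mueller–Hinton agar with 5% horse blood, twofold serial compound dilutions. About 10^4 CFU per spot inoculated. Plates incubated at 35 °C for 20 h. MIC taken as the lowest concentration preventing visible growth.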

For orientation: IC50 means the concentration that gives 50% inhibition. Broadly, the MIC is the least concentration at which growth counts as inhibited. In turn, `Cc1c(Cc2c(Cl)cccc2Cl)c(=O)ccn1Cc1ccccc1` had an IC50 in experiment [1] of 0.3 µM. The minimum inhibitory concentration (MIC) in experiment [2] came out at 0.5 mg/L (≈ 1.4 µM).

The compound `CCCCc1c(Cc2c(Cl)cccc2Cl)c(=O)ccn1Cc1ccccc1` came in with a half-inhibitory concentration (IC50) in experiment [1] of 4.5 µM. The same compound yielded an MIC in experiment [2] of 32 mg/L (≈ 79.9 µM).

With `COC(=O)c1ccc(Cn2ccc(=O)c(Cc3c(Cl)cccc3Cl)c2C)cc1`, the half-maximal inhibitory concentration (IC50) in experiment [1] worked out at 0.3 µM. Also, in experiment [2], the MIC was over 128 mg/L.

For `Cc1c(Cc2c(Cl)cccc2Cl)c(=O)ccn1Cc1ccc(C(=O)O)cc1`, the IC50 in experiment [1] stood at 22 µM. The MIC in experiment [2] is over 128 mg/L.

In turn, `Cc1c(Cc2ccccc2)c(=O)ccn1Cc1ccccc1` came in with an IC50 in experiment [1] of 20 µM. The compound further showed an MIC in experiment [2] of 64 mg/L (≈ 221 µM).

Regarding `Cc1c(Cc2ccccc2Cl)c(=O)ccn1Cc1ccccc1`, in experiment [1], the IC50 is 4.2 µM. It took 64 mg/L (≈ 198 µM) to inhibit growth in experiment [2] (MIC).

`Cc1c(Cc2ccc(Cl)cc2Cl)c(=O)ccn1Cc1ccccc1` came in with a 50% inhibitory concentration (IC50) in experiment [1] of 2 µM. The MIC in experiment [2] was 32 mg/L (≈ 89.3 µM).

For `Cc1c(Cc2c(F)cccc2F)c(=O)ccn1Cc1ccccc1`, in experiment [1], the half-maximal inhibitory concentration (IC50) turned out to be 2.7 µM. Moreover, it took 4 mg/L (≈ 12.3 µM) to inhibit growth in experiment [2] (MIC).

As to `C=Cc1c(C)n(Cc2ccccc2)ccc1=O`, in experiment [1], the IC50 is over 100 µM.

`Cc1c(CCc2ccccn2)c(=O)ccn1Cc1ccccc1` displayed a 50% inhibitory concentration (IC50) in experiment [1] of over 100 µM.

With `Cc1c(CC2CCCCC2)c(=O)ccn1Cc1ccccc1`, the concentration for half-maximal inhibition (IC50) in experiment [1] was 0.4 µM. Further, in experiment [2], the MIC came out at 32 mg/L (≈ 108 µM).

With `Cc1c(Cc2c(Cl)cccc2Cl)c(=O)ccn1CCCCCO`, in experiment [1], half-maximal inhibition (IC50) required 1.8 µM. Moreover, in experiment [2], it took 8 mg/L (≈ 22.6 µM) to inhibit growth (MIC).

`Cc1c(Cc2c(Cl)cccc2Cl)c(=O)ccn1CCCCC(=O)O` had a 50% inhibitory concentration (IC50) in experiment [1] of 110 µM.

For `Cc1c(Cc2c(Cl)cccc2Cl)c(=O)ccn1Cc1c(Cl)cccc1Cl`, the IC50 in experiment [1] is 8.4 µM. In experiment [2], the MIC came out at 32 mg/L (≈ 74.9 µM).

Consider `Cc1c(Cc2c(Cl)cccc2Cl)c(=O)ccn1Cc1ccc(N)cc1`, for which the IC50 in experiment [1] amounted to 0.29 µM. In experiment [2], this compound returned an MIC of 1 mg/L (≈ 2.68 µM).

For `Cc1c(Cc2c(Cl)cccc2Cl)c(=O)ccn1Cc1ccco1`, the IC50 in experiment [1] was 0.47 µM. The compound also had a minimum inhibitory concentration (MIC) in experiment [2] of 2 mg/L (≈ 5.74 µM).

In experiment [1], `Cc1cccc(C)c1Cc1c(C)n(Cc2ccccc2)ccc1=O` showed an IC50 of 4.3 µM. In experiment [2], this compound displayed an MIC of 16 mg/L (≈ 50.4 µM).

In experiment [1], `CCCCc1cc(=O)c(Cc2c(Cl)cccc2Cl)c(C)[nH]1` yielded an IC50 of 0.38 µM. Moreover, in experiment [2], inhibition of growth (MIC) required 8 mg/L (≈ 24.7 µM).

`CCCCn1ccc(=O)c(Cc2c(Cl)cccc2Cl)c1C` gave an IC50 in experiment [1] of 0.31 µM. In experiment [2], this compound yielded an MIC of 2 mg/L (≈ 6.17 µM).

In experiment [1], `CCCCCCCCCCn1ccc(=O)c(Cc2c(Cl)cccc2Cl)c1C` gave an IC50 of 0.22 µM. This compound also registered an MIC in experiment [2] of 32 mg/L (≈ 78.4 µM).

`Cc1[nH]c(CC2CCCCC2)cc(=O)c1Cc1c(Cl)cccc1Cl`: in experiment [1], the half-inhibitory concentration (IC50) is 0.29 µM. In addition, the minimal inhibitory concentration (MIC) in experiment [2] was 2 mg/L (≈ 5.49 µM).

`Cc1c(/C=C/c2ccccn2)c(=O)ccn1Cc1ccccc1` registered an IC50 in experiment [1] of over 100 µM.

In experiment [1], `Cc1c(Cc2c(F)cccc2Cl)c(=O)ccn1Cc1ccccc1` registered an IC50 of 0.39 µM. In experiment [2], this compound showed a minimum inhibitory concentration (MIC) of 2 mg/L (≈ 5.85 µM).

In turn, `Cc1[nH]ccc(=O)c1Cc1c(Cl)cccc1Cl` came in with a concentration for half-maximal inhibition (IC50) in experiment [1] of 120 µM. In experiment [2], this compound yielded an MIC of over 64 mg/L.

The compound `Cc1c(Cc2c(Cl)cc(Cl)cc2Cl)c(=O)ccn1Cc1ccccc1` had an IC50 in experiment [1] of 1.5 µM. This compound yielded an MIC in experiment [2] of 8 mg/L (≈ 20.4 µM).

In the case of `Cc1c(Cc2c(Cl)cccc2Cl)c(=O)ccn1C`, 11 µM corresponded to half-maximal inhibition in experiment [1] (IC50). In addition, in experiment [2], the MIC is over 128 mg/L.

On to `Cc1c(Cc2c(Cl)cccc2Cl)c(=O)ccn1Cc1ccc(C(N)=O)cc1`, for which inhibition in experiment [1] was half-maximal at 2.5 µM (IC50). In addition, in experiment [2], inhibition of growth (MIC) required 32 mg/L (≈ 79.7 µM).

`CCc1c(Cc2c(Cl)cccc2Cl)c(=O)ccn1Cc1ccccc1`: half-maximal inhibition in experiment [1] (IC50) was put at 0.78 µM. The MIC in experiment [2] was 8 mg/L (≈ 21.5 µM).

`Cc1c(Cc2c(Cl)cccc2Cl)c(=O)ccn1CC(C)(C)SCc1cccc(C(F)(F)F)c1` had a half-inhibitory concentration (IC50) in experiment [1] of 1.9 µM. This compound also had an MIC in experiment [2] of 64 mg/L (≈ 124 µM).

With `CCCCc1c(C)n(Cc2ccccc2)ccc1=O`, in experiment [1], the 50% inhibitory concentration (IC50) was 61 µM. This compound returned an MIC in experiment [2] of over 128 mg/L.

`Cc1c(Cc2c(Cl)cccc2Cl)c(=O)ccn1CC1CCCCC1` returned a 50% inhibitory concentration (IC50) in experiment [1] of 0.22 µM. In experiment [2], this compound registered a minimum inhibitory concentration (MIC) of 0.25 mg/L (≈ 0.686 µM).

On to `Cc1c(-c2ccccc2)c(=O)ccn1Cc1ccccc1`, for which, in experiment [1], inhibition was half-maximal at 2.9 µM (IC50).

`Cc1c(Cc2c(Cl)cccc2Cl)c(=O)ccn1Cc1ccc([N+](=O)[O-])cc1` displayed an IC50 in experiment [1] of 1.8 µM. The compound also yielded a minimal inhibitory concentration (MIC) in experiment [2] of 16 mg/L (≈ 39.7 µM).

For `Oc1cc(Cl)ccc1Oc1ccc(Cl)cc1Cl` [TRICLOSAN], the IC50 in experiment [1] was 0.51 µM. This compound also came in with an MIC in experiment [2] of 0.125 mg/L (≈ 0.432 µM).
